# Measurements: ChEMBL document CHEMBL2346584, “Microwave assisted nano (ZnO-TiO2) catalyzed synthesis of some new 4,5,6,7-tetrahydro-6-((5-substituted-1,3,4-oxadiazol-2-yl)methyl)thieno[2,3-c]pyridine as antimicrobial agents” (2013)
# The source made the active and inactive calls. No cut-off for these calls is given here.
# How the values were obtained:
# Bacillus subtilis [1] = assay: Antibacterial activity against Bacillus subtilis NCIM 2063 by agar method; type: functional
# Method in brief: (§1)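 Read-out was the minimum inhibitory concentration (MIC), determined by the standard agar method. Ciprofloxacin and ampicillin served as reference antibacterial standards.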
# Aspergillus niger = assay: Antifungal activity against Aspergillus niger NCIM 1196 by agar method; type: functional
# Method in brief: (§2)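 MIC values were obtained with the standard agar method, with miconazole as the reference antifungal standard.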
# Pseudomonas aeruginosa [2] = assay: Antibacterial activity against Pseudomonas aeruginosa NCIM 2036 by agar method; type: functional; method in brief: as §1
# Staphylococcus aureus = assay: Antibacterial activity against Staphylococcus aureus NCIM 2901 by agar method; type: functional; method in brief: as §1
# Escherichia coli = assay: Antibacterial activity against Escherichia coli NCIM 2256 by agar method; type: functional; method in brief: as §1
# Candida albicans = assay: Antifungal activity against Candida albicans NCIM 3471 by agar method; type: functional; method in brief: as §2
# Pseudomonas aeruginosa [3] = assay: Antibacterial activity against Pseudomonas aeruginosa NCIM 2036 up to 400 ug/ml by agar method; type: functional, organism-based; method in brief: as §1
# Bacillus subtilis [4] = assay: Antibacterial activity against Bacillus subtilis NCIM 2063 up to 400 ug/ml by agar method; type: functional, organism-based; method in brief: as §1
SMILES,MIC (Bacillus subtilis [1]),MIC (Aspergillus niger),MIC (Pseudomonas aeruginosa [2]),MIC (Staphylococcus aureus),MIC (Escherichia coli),MIC (Candida albicans),Activity (Pseudomonas aeruginosa [3]),Activity (Bacillus subtilis [4])
c1c[nH]c(-c2nnc(CN3CCc4ccsc4C3)o2)c1,100 µg/mL,120 µg/mL,125 µg/mL,75 µg/mL,50 µg/mL,60 µg/mL,,
Oc1ccc(-c2nnc(CN3CCc4ccsc4C3)o2)cc1,,140 µg/mL,,175 µg/mL,175 µg/mL,60 µg/mL,inactive,inactive
c1ccc(-c2nnc(CN3CCc4ccsc4C3)o2)cc1,150 µg/mL,160 µg/mL,300 µg/mL,125 µg/mL,150 µg/mL,80 µg/mL,,
Clc1ccc(-c2nnc(CN3CCc4ccsc4C3)o2)cc1,100 µg/mL,100 µg/mL,250 µg/mL,75 µg/mL,100 µg/mL,60 µg/mL,,
Clc1ccccc1-c1nnc(CN2CCc3ccsc3C2)o1,100 µg/mL,140 µg/mL,200 µg/mL,100 µg/mL,125 µg/mL,80 µg/mL,,
CC1(C)S[C@@H]2[C@H](NC(=O)[C@H](N)c3ccccc3)C(=O)N2[C@H]1C(=O)O [AMPICILLIN],250 µg/mL,,100 µg/mL,250 µg/mL,100 µg/mL,,,
COc1ccc(-c2nnc(CN3CCc4ccsc4C3)o2)cc1,125 µg/mL,140 µg/mL,175 µg/mL,100 µg/mL,125 µg/mL,80 µg/mL,,
Clc1cccc(Cl)c1-c1nnc(CN2CCc3ccsc3C2)o1,50 µg/mL,120 µg/mL,100 µg/mL,50 µg/mL,50 µg/mL,20 µg/mL,,
O=C(O)c1cn(C2CC2)c2cc(N3CCNCC3)c(F)cc2c1=O [CIPROFLOXACIN],,,,50 µg/mL,25 µg/mL,,,
Clc1ccc(COC(Cn2ccnc2)c2ccc(Cl)cc2Cl)c(Cl)c1 (stereo not given) [MICONAZOLE],,12.5 µg/mL,,,,25 µg/mL,,

# More lines, main results first:
MIC (Bacillus subtilis [1]),MIC (Aspergillus niger),MIC (Pseudomonas aeruginosa [2]),MIC (Staphylococcus aureus),MIC (Escherichia coli),MIC (Candida albicans),SMILES,Activity (Pseudomonas aeruginosa [3]),Activity (Bacillus subtilis [4])
,100 µg/mL,,100 µg/mL,125 µg/mL,40 µg/mL,Oc1ccc(-c2nnc(CN3CCc4ccsc4C3)o2)cc1O,inactive,inactive
75 µg/mL,60 µg/mL,125 µg/mL,75 µg/mL,50 µg/mL,20 µg/mL,Clc1ccc(-c2nnc(CN3CCc4ccsc4C3)o2)c(Cl)c1,,
50 µg/mL,60 µg/mL,100 µg/mL,25 µg/mL,25 µg/mL,20 µg/mL,Fc1ccc(-c2nnc(CN3CCc4ccsc4C3)o2)cc1,,
50 µg/mL,80 µg/mL,150 µg/mL,75 µg/mL,25 µg/mL,40 µg/mL,c1csc(-c2nnc(CN3CCc4ccsc4C3)o2)c1,,
100 µg/mL,60 µg/mL,150 µg/mL,50 µg/mL,50 µg/mL,40 µg/mL,c1ccc(-c2nnc(CN3CCc4ccsc4C3)o2)nc1,,
